These results are taken from the array DNA melting data of Ke et al. (doi:10.1101/2024.01.08.574731).

Data set [1] is described as follows: melting temperature; fluorescence melt of hairpins on a sequencing array, two-state fit, raised by 9.35 °C to match UV melts. The note with it: sodium 0.088 M. The essentials: (§1)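 Cy3 fluorescence of library hairpins on a sequenced MiSeq flow cell, with annealed Cy3 and quencher oligos, was imaged in 50 mM Na-HEPES pH 8.0, 25 mM NaCl in 2.5 °C steps up to 60 °C. Signals were normalised to pre-quench Cy3 and to control variants. Melting temperature and folding enthalpy came from bootstrapped two-state fits, inverse-variance combined over four replicates. Fitted temperatures were raised by 9.35 °C to match UV melts.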

Data set [2] can be described thus: folding enthalpy; higher = less favourable; fluorescence melt of hairpins on a sequencing array, two-state fit. Particulars: sodium 0.088 M. The essentials: as §1

For the sequence CGCGGACTGCTCCGCG ((((((....)))))), the Tm in data set [1] amounted to 62.4 °C. The folding enthalpy in data set [2] is -167 kJ/mol.

Take GAGGTCCGAAAGGAGCTC (((.(((....))).))): the Tm in data set [1] amounted to 69.3 °C. In addition, in data set [2], the folding enthalpy is -149 kJ/mol.

On to GTACGTGGAAACACATAC (((.(((....))).))), for which the Tm in data set [1] worked out at 32.7 °C. Also, in data set [2], the folding enthalpy is -92.4 kJ/mol.

Turning to GCGATTAATCGC ((((....)))), the Tm in data set [1] worked out at 56.1 °C. Moreover, the folding enthalpy in data set [2] was -123 kJ/mol.

As for GCCGAGCGAAAGCTTCGC ((..(((....)))..)), in data set [1], the Tm amounted to 49.2 °C. The folding enthalpy in data set [2] is -47.1 kJ/mol.

As to GCTGACGGAAACGTCAAC (.(((((....))))).), the Tm in data set [1] was determined as 43.2 °C. Besides, the folding enthalpy in data set [2] is -59.7 kJ/mol.

Turning to GCGCATCCGAAAGGACGC (((..(((....)))))), in data set [1], the Tm amounted to 50.2 °C. Also, the folding enthalpy in data set [2] is -85.6 kJ/mol.

For GTGTACGAAAGTAAACAC ((((((....)))..))), in data set [1], the Tm turned out to be 42.6 °C. The folding enthalpy in data set [2] is -105 kJ/mol.

Regarding GCCCTCGGAAACGAAGGC (((.(((....))).))), the Tm in data set [1] turned out to be 46.6 °C. Further, in data set [2], the folding enthalpy is -143 kJ/mol.

For GATACCGAAAGGTCAATC ((((((....)))..))), the Tm in data set [1] was found to be 21.7 °C. Also, the folding enthalpy in data set [2] was -34.7 kJ/mol.

Take GATCTCCACAGAGATC ((((((....)))))): the Tm in data set [1] was 55.7 °C. In addition, in data set [2], the folding enthalpy was -135 kJ/mol.

Turning to GCCCACGAAAGTGACGGC ((((((....)))..))), the Tm in data set [1] stood at 49.6 °C. The folding enthalpy in data set [2] is -83.1 kJ/mol.

Consider GTTTGTGAAAACAAAC ((((((....)))))), for which the Tm in data set [1] was 53.7 °C. Besides, the folding enthalpy in data set [2] is -157 kJ/mol.

GTTCGACGAAAGTCTAAC (((.(((....))).))): the Tm in data set [1] was found to be 42.5 °C. In addition, the folding enthalpy in data set [2] is -104 kJ/mol.

For the sequence GAATGCACGAAAGTGTTC (((..(((....)))))), the Tm in data set [1] was 23.1 °C. Further, in data set [2], the folding enthalpy is -36.6 kJ/mol.

Turning to GTATGGGGAAACTCATAC (((((.(....).))))), in data set [1], the Tm is 40.5 °C. The folding enthalpy in data set [2] is -145 kJ/mol.

As for GAGGATGGAAACATTCTC (((.(((....))).))), in data set [1], the Tm was 42.6 °C. In addition, in data set [2], the folding enthalpy was -107 kJ/mol.

Regarding GCGGGTAGCCGC ((((....)))), the Tm in data set [1] is 64 °C. The folding enthalpy in data set [2] is -101 kJ/mol.

Regarding GCCCCCGAAAGGGAAGGC ((((((....)))..))), the Tm in data set [1] was found to be 55.7 °C. The folding enthalpy in data set [2] was -113 kJ/mol.

As for GATCCTGCCAGGATC ((((((...)))))), in data set [1], the Tm was 56.6 °C. For the same sequence, the folding enthalpy in data set [2] is -145 kJ/mol.

For the sequence GTTCGCGAAAGCGCAAC ((((((....))).))), the Tm in data set [1] worked out at 45.6 °C. In data set [2], the folding enthalpy is -58 kJ/mol.

Turning to GCCGGCGAAAGCCCCGGC ((((((....)))..))), in data set [1], the Tm was found to be 55.2 °C. For the same sequence, the folding enthalpy in data set [2] was -76.7 kJ/mol.

Regarding GCGTAGCGAAAGCCCCGC (((..((....))..))), the Tm in data set [1] amounted to 35.9 °C. Further, in data set [2], the folding enthalpy is -28 kJ/mol.

For the sequence GGACTGCGAAAGCAATCC (((.(((....))).))), the Tm in data set [1] worked out at 47.8 °C. The folding enthalpy in data set [2] is -53.3 kJ/mol.

Turning to GATGGTGGAAACACCGTC ((.((((....)))).)), the Tm in data set [1] was determined as 53.6 °C. For the same sequence, in data set [2], the folding enthalpy is -99.1 kJ/mol.

As for GAATCCGAAAGGATGTTC ((((((....)))..))), the Tm in data set [1] stood at 37.3 °C. Also, in data set [2], the folding enthalpy was -57.5 kJ/mol.

GATCTAATATTAGATC ((((((....)))))): the Tm in data set [1] came to 43.2 °C. Further, in data set [2], the folding enthalpy is -169 kJ/mol.

GAGCTGGGAAACCAGCCC (.(((((....))))).): the Tm in data set [1] stood at 46.9 °C. Also, the folding enthalpy in data set [2] is -47.6 kJ/mol.

On to GGAGTTGGAAACGACTTC (.(((.(....).))).), for which the Tm in data set [1] came out at 59.7 °C. For the same sequence, the folding enthalpy in data set [2] is -148 kJ/mol.

For the sequence GTGAGCGAAAGCTGGCAC ((((((....)))..))), the Tm in data set [1] was determined as 43 °C. Moreover, the folding enthalpy in data set [2] was -37.7 kJ/mol.

As for GTCCTGGGAAACCAAGAC (((.(((....))).))), the Tm in data set [1] came out at 34.5 °C. Besides, the folding enthalpy in data set [2] is -93.8 kJ/mol.

As for GCATCGCGAAAGCGCCGC ((..(((....)))..)), the Tm in data set [1] turned out to be 38 °C. The folding enthalpy in data set [2] was -44 kJ/mol.

GCAGTGCGAAAGCTATGC (((..((....))..))): the Tm in data set [1] is 55.1 °C. Further, in data set [2], the folding enthalpy is -71.8 kJ/mol.

On to GTTACGACGAAAGTCAAC (((..(((....)))))), for which, in data set [1], the Tm was 25.5 °C. In addition, the folding enthalpy in data set [2] is -51.4 kJ/mol.

With GAAACCGAAAGGTCTTC ((((((....))).))), the Tm in data set [1] came to 40.4 °C. Further, in data set [2], the folding enthalpy was -81.1 kJ/mol.

In the case of GGCATCGAAAGATCGCC ((((((....))).))), in data set [1], the Tm stood at 50.4 °C. Further, the folding enthalpy in data set [2] was -102 kJ/mol.

With CGTTACGGAAACGTTACG (((.(((....))).))), in data set [1], the Tm was 48 °C. The folding enthalpy in data set [2] is -113 kJ/mol.
